According to ChEMBL document CHEMBL3621081, “Rational Development of a Potent 15-Lipoxygenase-1 Inhibitor with in Vitro and ex Vivo Anti-inflammatory Properties” (J Med Chem, 2015):
Blank lines part the entries; values can stand above or below the compound they belong to. Activity calls are given as the source filed them. No cut-off for these calls is given here.

Legend:
[1] = target: T1, Polyunsaturated fatty acid lipoxygenase ALOX15 (Homo sapiens) (UniProt P16050); test: Inhibition of human 15-LOX1 assessed as conversion of linoleic acid to 13(S)-HpODE at 50 uM after 10 mins by UV analysis
T1 sequence (whole entry): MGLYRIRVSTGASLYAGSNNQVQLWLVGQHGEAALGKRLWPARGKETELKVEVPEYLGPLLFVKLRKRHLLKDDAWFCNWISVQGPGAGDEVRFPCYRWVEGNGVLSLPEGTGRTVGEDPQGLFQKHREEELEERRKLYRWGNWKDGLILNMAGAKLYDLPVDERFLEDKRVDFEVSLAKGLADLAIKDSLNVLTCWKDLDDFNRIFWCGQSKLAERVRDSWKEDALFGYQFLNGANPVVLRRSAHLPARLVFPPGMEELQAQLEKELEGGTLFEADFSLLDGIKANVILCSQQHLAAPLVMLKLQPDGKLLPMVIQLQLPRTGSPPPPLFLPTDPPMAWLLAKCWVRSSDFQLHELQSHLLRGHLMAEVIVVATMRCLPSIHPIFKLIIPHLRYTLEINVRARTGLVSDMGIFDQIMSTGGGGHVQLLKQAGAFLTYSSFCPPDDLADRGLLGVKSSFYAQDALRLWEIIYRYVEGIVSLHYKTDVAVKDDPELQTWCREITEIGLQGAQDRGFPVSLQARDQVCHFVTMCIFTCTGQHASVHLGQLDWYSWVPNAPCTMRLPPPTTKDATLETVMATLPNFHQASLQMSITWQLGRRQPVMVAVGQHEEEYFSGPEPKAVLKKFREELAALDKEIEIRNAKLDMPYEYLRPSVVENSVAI
How it was run: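 Single-concentration screen at 50 μM: h-15-LOX-1 (1:640 final) in 25 mM HEPES pH 7.5 is preincubated with inhibitor for 10 min at rt. 25 µM linoleic acid final is added, and product formation is followed as the linear A234 increase. Activity is normalised to no-inhibitor (100%) and no-enzyme (0%) controls, in triplicate.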

RAW264.7 [2] = test: Antiinflammatory activity in mouse RAW264.7 cells assessed as effect on LPS/INFgamma-induced IL-12 gene expression at 1 to 100 nM treated 20 hrs before LPS/INFgamma stimulation measured after 4 hrs by RT-qPCR analysis; type: functional, cell-based
How it was run: (§1)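 RAW 264.7 cells (passage 7-16, DMEM with 10% FBS) are seeded at 20,000 cells/cm2 the day before. They receive 1-500 nM inhibitor final plus 10 μM linoleic acid for 20 h, with 10 ng/ml LPS and IFNγ for the last 4 h. Cytokine mRNA is measured by RT-qPCR on 10 ng cDNA, PCR in duplicate or triplicate, as fold change versus the LPS/IFNγ/linoleic acid control. Mean ± SEM, 4-6 experiments.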

RAW264.7 [3] = test: Antiinflammatory activity in mouse RAW264.7 cells assessed as effect on LPS/INFgamma-induced IL-1beta gene expression at 1 to 100 nM treated 20 hrs before LPS/INFgamma stimulation measured after 4 hrs by RT-qPCR analysis; type: functional, cell-based; how it was run: as §1
Lung [4] = test: Antiinflammatory activity in C57BL/6 mouse precision-cut lung slices assessed as reduction of LPS/INFgamma-induced IL-6 gene expression at 1 to 100 nM treated 20 hrs before LPS/INFgamma stimulation measured after 4 hrs by RT-qPCR analysis relative to control; type: functional, tissue-based
How it was run: (§2)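 Male C57bl/6 mouse lungs are agarose-filled, then cut into 250 μm slices, 3 per well, in supplemented DMEM at 37 °C and 5% CO2. Inhibitor is given at 1-500 nM final with 10 μM linoleic acid for 20 h, and LPS/IFNγ is added for the last 4 h. IL-1β, IL-6, IL-10, IL-12 and GAPDH mRNA are measured by RT-qPCR as fold change versus the LPS/IFNγ/linoleic acid control. Mean ± SEM, 4-6 independent experiments.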

RAW264.7 [5] = test: Antiinflammatory activity in mouse RAW264.7 cells assessed as effect on LPS/INFgamma-induced IL-6 gene expression at 1 to 100 nM treated 20 hrs before LPS/INFgamma stimulation measured after 4 hrs by RT-qPCR analysis; type: functional, cell-based; how it was run: as §1
RAW264.7 [6] = test: Cytotoxicity against mouse RAW264.7 cells assessed as cell viability at 12.5 uM by MTS assay; type: cell-based; conditions: raw264.7, 12.5 µM
How it was run: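 RAW 264.7 macrophages are incubated with inhibitor at 0.05-100 μM, and viability is read by MTS assay. Treated wells are compared statistically with non-treated control cells.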

Lung [7] = test: Cytotoxicity against C57BL/6 mouse precision-cut lung slices assessed as viability at 500 nM by LDH release assay; type: tissue-based; conditions: 0.5 µM
How it was run: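 Mouse lung slices are exposed to 1, 10, 100 or 500 nM inhibitor with 10 μM linoleic acid for 20 h. […] Mean ± SD of 3 independent experiments.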

Lung [8] = test: Antiinflammatory activity in C57BL/6 mouse precision-cut lung slices assessed as reduction of LPS/INFgamma-induced IL-12 gene expression at 1 to 100 nM treated 20 hrs before LPS/INFgamma stimulation measured after 4 hrs by RT-qPCR analysis relative to control; type: functional, tissue-based; how it was run: as §2
Lung [9] = test: Antiinflammatory activity in C57BL/6 mouse precision-cut lung slices assessed as increase of LPS/INFgamma-induced IL-10 gene expression at 1 to 100 nM treated 20 hrs before LPS/INFgamma stimulation measured after 4 hrs by RT-qPCR analysis relative to control; type: functional, tissue-based; how it was run: as §2
Lung [10] = test: Antiinflammatory activity in C57BL/6 mouse precision-cut lung slices assessed as reduction of LPS/INFgamma-induced IL-1beta gene expression at 1 to 100 nM treated 20 hrs before LPS/INFgamma stimulation measured after 4 hrs by RT-qPCR analysis relative to control; type: functional, tissue-based; how it was run: as §2

SMILES: CC(C)(C)OC(=O)c1cc2ccc(Cl)cc2[nH]1
- inhibition [1]: inactive

SMILES: CCOC(=O)c1[nH]c2cc(Cl)ccc2c1C(=O)C[C@@H](C)CCCC(C)C
- Activity (RAW264.7 [2]): inactive
- Activity (RAW264.7 [3]): inactive
- Activity (Lung [4]): Active
- Activity (RAW264.7 [5]): inactive
- Activity (RAW264.7 [6]): Non-toxic
- Activity (Lung [7]): Non-toxic
- Activity (Lung [8]): inactive
- Activity (Lung [9]): Active
- Activity (Lung [10]): Active

SMILES: CC(C)(C)OC(=O)n1cc(C=O)c2ccccc21
- inhibition [1]: inactive

SMILES: O=Cc1c[nH]c2ccccc12
- inhibition [1]: inactive

Other lines, results leading:

- inhibition [1]: inactive
SMILES: O=Cc1c(Cl)[nH]c2cc(Cl)ccc12

- inhibition [1]: inactive
SMILES: CCOC(=O)c1c(C=O)c2ccc(Cl)cc2n1C

- inhibition [1]: inactive
SMILES: O=Cc1c[nH]c2cc(Cl)ccc12

- inhibition [1]: inactive
SMILES: O=Cc1c(C(=O)O)[nH]c2cc(Cl)ccc12
